# From ChEMBL document CHEMBL1155568, “Biological characterization of fusapyrone and deoxyfusapyrone, two bioactive secondary metabolites of Fusarium semitectum” (J Nat Prod, 2000)
# Calls of active or inactive are those of the source. The calls are words filed in the database; no cut-off is given here.
# Tests used:
# Ascochyta rabiei = experiment: Antifungal activity against Ascochyta rabiei ITEM 466 at 5 ug/disk by paper disk method; type: functional, organism-based
# Summary of the method: (§1)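 Agar diffusion: a 0.7% water-agar overlay carrying 10^4 conidia/mL (or yeast cells) is poured on PDA. 6-mm cellulose disks loaded with methanolic compound at 5 or 15 µg/disk are air-dried and applied, with nystatin as comparator. Plates incubated 24-72 h at 25 °C; inhibition halo diameter read from three disks. Agar under each disk is subcultured on PDA to score fungicidal/fungistatic effect. Experiment run twice and averaged.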
# Cryptococcus neoformans [1] = experiment: Antifungal activity against Cryptococcus neoformans at 50 ug/disk paper disk method; type: functional, organism-based
# Candida albicans [2] = experiment: Antifungal activity against Candida albicans at 50 ug/disk by paper disk method; type: functional, organism-based
# Nakaseomyces glabratus [3] = experiment: Antifungal activity against Candida glabrata at 50 ug/disk by paper disk method; type: functional, organism-based
# Fusarium subglutinans = experiment: Antifungal activity against Fusarium subglutinans at 15 ug/disk by paper disk method; type: functional; summary of the method: as §1
# [4] = (§2) Toxicity against Artemia salina larvae; type: organism-based; conditions: in vivo
# Summary of the method: (§3)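 Quadruplicate wells; mortality counted after 24 and 36 h at 27 °C. LC50 from probit analysis of dose-mortality data from six independent experiments.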
# Aspergillus flavus [5] = experiment: Antifungal activity against Aspergillus flavus ITEM 9 at 15 ug/disk by paper disk method; type: functional; conditions: read-out: IZ; summary of the method: as §1
# Botrytis cinerea [6] = experiment: Antifungal activity against Botrytis cinerea at 15 ug/disk by paper disk method; type: functional; conditions: read-out: IZ; summary of the method: as §1
# Cladosporium cucumerinum = experiment: Antifungal activity against Cladosporium cucumerinum ITEM 2095 at 15 ug/disk by paper disk method; type: functional; conditions: read-out: IZ; summary of the method: as §1
# [7] = system: Colletotrichum gloeosporioides; experiment: Antifungal activity against Colletotrichum gloeosporioides ITEM 1729 at 15 ug/disk by paper disk method; type: functional; conditions: read-out: IZ; summary of the method: as §1
# Fusarium acuminatum = experiment: Antifungal activity against Fusarium acuminatum ITEM 795 at 15 ug/disk by paper disk method; type: functional; conditions: read-out: IZ; summary of the method: as §1
# Fusarium oxysporum = experiment: Antifungal activity against Fusarium oxysporum ITEM 149 at 15 ug/disk by paper disk method; type: functional; conditions: read-out: IZ; summary of the method: as §1
# Plenodomus tracheiphilus = experiment: Antifungal activity against Phoma tracheiphilla ITEM 1605 at 15 ug/disk by paper disk method; type: functional; conditions: read-out: IZ
# Summary of the method: (§4)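 Agar overlay disk diffusion on plant-derived filamentous fungi and yeasts: 0.7% water-agar seeded with 10^4 conidia/mL or a yeast cell suspension, poured over PDA. 6-mm cellulose disks were loaded from methanolic solutions and air-dried, with nystatin as comparator. Plates ran 24-72 h at 25 °C; inhibition halo was measured over three disks. Agar beneath disks was subcultured on PDA to separate fungicidal from fungistatic, scored in four classes; run twice, averaged.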
# [8] = system: Meyerozyma guilliermondii; experiment: Antifungal activity against Candida guilliermondii ITEM 1638 at 15 ug/disk by paper disk method; type: functional; conditions: read-out: IZ; summary of the method: as §1
# Candida maltosa = experiment: Antifungal activity against Candida maltosa ITEM 1639 at 15 ug/disk by paper disk method; type: functional; conditions: read-out: IZ; summary of the method: as §1
# Wickerhamomyces anomalus = experiment: Antifungal activity against Pichia anomala ITEM 1625 at 15 ug/disk by paper disk method; type: functional; conditions: Hansenula anomala; read-out: IZ; summary of the method: as §4
# [9] = system: Meyerozyma guilliermondii; experiment: Antifungal activity against Pichia guilliermondii ITEM 1644 at 15 ug/disk by paper disk method; type: functional; conditions: read-out: IZ; summary of the method: as §4
# Candida albicans [10] = experiment: Antifungal activity against Candida albicans 1 after 24 hrs by broth micromethod assay; type: functional
# Summary of the method: (§5)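 Broth microdilution in YNB with 0.5% glucose, phosphate buffer pH 7, using ten 2-fold dilutions (50-0.097 µg/mL). Inoculum from 24-48 h Sabouraud agar cultures, final 5 × 10^2 cells for C. albicans and C. kefyr, 5 × 10^3 cells/conidia for C. glabrata, Cryptococcus neoformans and Aspergillus. Incubated at 35 °C up to 72 h, read every 24 h. MIC is the complete absence of growth versus medium controls.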
# Candida albicans [11] = experiment: Antifungal activity against Candida albicans 2 after 24 hrs by broth micromethod assay; type: functional; summary of the method: as §5
# Nakaseomyces glabratus [12] = experiment: Antifungal activity against Candida glabrata 12 after 24 hrs by broth micromethod assay; type: functional; summary of the method: as §5
# Cryptococcus neoformans [13] = experiment: Antifungal activity against Cryptococcus neoformans 13 after 48 hrs by broth micromethod assay; type: functional; summary of the method: as §5
# Cryptococcus neoformans [14] = experiment: Antifungal activity against Cryptococcus neoformans 14 after 72 hrs by broth micromethod assay; type: functional; summary of the method: as §5
# Aspergillus fumigatus = experiment: Antifungal activity against Aspergillus fumigatus 1 after 72 hrs by broth micromethod assay; type: functional; summary of the method: as §5
# Aspergillus niger [15] = experiment: Antifungal activity against Aspergillus niger 2 after 48 hrs by broth micromethod assay; type: functional; summary of the method: as §5
# Aspergillus niger [16] = experiment: Antifungal activity against Aspergillus niger 2 after 72 hrs by broth micromethod assay; type: functional; summary of the method: as §5
# Aspergillus flavus [17] = experiment: Antifungal activity against Aspergillus flavus 3 after 24 hrs by broth micromethod assay; type: functional; summary of the method: as §5
# Cicer arietinum [18] = experiment: Phytotoxicity against chickpea cells at 10^-5 M; type: organism-based; conditions: 10 µM
# Summary of the method: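 Cells came from 2-week-old chickpea leaves by enzyme digestion, washed in holding buffer at pH 5.55, and mixed 1:1 with compound (final 10^-5 to 10^-3 M in 1% MeOH). They were held 3 h at 25 °C in the dark, then stained with fluorescein diacetate. Viability was scored on 30 cells by fluorescence microscopy. Fusaric acid served as positive control; repeated twice.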
# Cicer arietinum [19] = experiment: Phytotoxicity in chickpea leaf assessed as chlorosis in the leaf at 10^-3 M by leaf puncture assay; type: organism-based; conditions: in vivo, 1000 µM
# Summary of the method: (§6)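 Tomato and chickpea leaves were punctured and treated with toxin dissolved in MeOH and diluted with water (final 4% MeOH), tested from 10^-2 to 10^-7 M. Chlorosis and necrosis were recorded visually as spot symptoms.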
# Solanum lycopersicum [20] = experiment: Phytotoxicity in tomato stem assessed as chlorosis in the leaf at 10^-3 M by tomato cutting assay; type: organism-based; conditions: in vivo, 1000 µM
# Summary of the method: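 Young greenhouse tomato plants were cut, and the stems were immersed in toxin solutions (MeOH stock diluted with water; 10^-3 to 10^-6 M). They were held 24 h at 22 °C under a 12-h photoperiod, then moved to distilled water for 48 h more, and symptoms were scored visually.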
# Solanum lycopersicum [21] = experiment: Phytotoxicity against tomato assessed as seedling germination; type: organism-based; conditions: in vivo
# Summary of the method: (§7)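 Tomato seeds were surface-sterilized in 4% NaClO for 10 min and pregerminated 3 days in the dark. They were then placed 10 per dish on filter paper wetted with 2 mL of compound in 1% MeOH (10^-4 or 10^-5 M) and held 4 days at 25 °C under a 12-h photoperiod. Shoot and rootlet lengths were measured against control; done in triplicate, repeated once.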
# Solanum lycopersicum [22] = experiment: Stimulation of root elongation in tomato at 10^-4 M; type: functional, organism-based; summary of the method: as §7
# Kluyveromyces marxianus [23] = experiment: Antifungal activity against Candida kefyr at 50 ug/disk by paper disk method; type: functional, organism-based
# Artemia salina = experiment: as §2; type: organism-based; conditions: in vivo; summary of the method: as §3
# Kluyveromyces marxianus [24] = experiment: Antifungal activity against Candida kefyr Y0601 after 48 hrs by broth micromethod assay; type: functional; summary of the method: as §5
# Kluyveromyces marxianus [25] = experiment: Antifungal activity against Candida kefyr Y0601 after 72 hrs by broth micromethod assay; type: functional; summary of the method: as §5
# Nakaseomyces glabratus [26] = experiment: Antifungal activity against Candida glabrata 12 after 48 hrs by broth micromethod assay; type: functional; summary of the method: as §5
# Solanum lycopersicum [27] = experiment: Phytotoxicity in tomato leaf assessed as necrosis in the leaf at 10^-2 M by leaf puncture assay; type: organism-based; conditions: in vivo; summary of the method: as §6
# Solanum lycopersicum [28] = experiment: Phytotoxicity in tomato leaf assessed as necrosis in the leaf at 10^-3 M by leaf puncture assay; type: organism-based; conditions: in vivo, 1000 µM; summary of the method: as §6
# Penicillium verrucosum = experiment: Antifungal activity against Penicillium verrucosum ITEM 439 at 5 ug/disk by paper disk method; type: functional, organism-based; summary of the method: as §4
# Botrytis cinerea [29] = experiment: Antifungal activity against Botrytis cinerea ITEM 966 at 5 ug/disk by paper disk method; type: functional, organism-based; summary of the method: as §1
Structure (SMILES),Activity (Ascochyta rabiei),Activity (Cryptococcus neoformans [1]),Activity (Candida albicans [2]),Activity (Nakaseomyces glabratus [3]),Activity (Fusarium subglutinans),zone of inhibition at 15 µg/disc (Aspergillus flavus [5]),zone of inhibition at 15 µg/disc (Botrytis cinerea [6]),zone of inhibition at 15 µg/disc (Cladosporium cucumerinum),zone of inhibition at 15 µg/disc [7],zone of inhibition at 15 µg/disc (Fusarium acuminatum),zone of inhibition at 15 µg/disc (Fusarium oxysporum),zone of inhibition at 15 µg/disc (Plenodomus tracheiphilus),zone of inhibition at 15 µg/disc [8],zone of inhibition at 15 µg/disc (Candida maltosa),zone of inhibition at 15 µg/disc (Wickerhamomyces anomalus),zone of inhibition at 15 µg/disc [9],Activity (Candida albicans [10]),Activity (Candida albicans [11]),Activity (Nakaseomyces glabratus [12]),Activity (Cryptococcus neoformans [13]),further results
CCCCCCC(C)C/C(C)=C\C(C)/C=C(C)/C=C/C(O)C(C)(C)c1cc(O)c([C@@H]2O[C@@H](CO)C[C@@H](O)[C@@H]2O)c(=O)o1 (stereo not given in full) [DEXOYFUSAPYRONE],Active,Active,inactive,inactive,0 mm,12.4 mm,17 mm,13.5 mm,13.8 mm,0 mm,4 mm,16.3 mm,0 mm,0 mm,0 mm,0 mm,>50 µg/mL,>50 µg/mL,>50 µg/mL,6.25 µg/mL,LC50 [4]: 37.1 µM; Activity (Cryptococcus neoformans [14]): 3.12 µg/mL; Activity (Aspergillus fumigatus): 3.12 µg/mL; Activity (Aspergillus niger [15]): 1.56 µg/mL; Activity (Aspergillus niger [16]): 1.56 µg/mL; Activity (Aspergillus flavus [17]): 1.56 µg/mL; Activity (Cicer arietinum [18]): Active; Activity (Cicer arietinum [19]): Active; Activity (Solanum lycopersicum [20]): Not Active; Activity (Solanum lycopersicum [21]): Not Active; Activity (Solanum lycopersicum [22]): Active
CCCCCCC(C)C/C(C)=C\C(/C=C(C)/C=C/C(O)C(C)(C)c1cc(O)c([C@@H]2O[C@@H](CO)C[C@@H](O)[C@@H]2O)c(=O)o1)CO (stereo not given in full) [FUSAPYRONE],Active,Active,inactive,inactive,6 mm,27.3 mm,30 mm,33.3 mm,31.8 mm,17.8 mm,27.7 mm,40 mm,0 mm,0 mm,0 mm,0 mm,>50 µg/mL,>50 µg/mL,>50 µg/mL,6.25 µg/mL,Activity (Kluyveromyces marxianus [23]): Active; Activity (Artemia salina): Not Active; Activity (Kluyveromyces marxianus [24]): 1.56 µg/mL; Activity (Kluyveromyces marxianus [25]): 3.12 µg/mL; Activity (Nakaseomyces glabratus [26]): >50 µg/mL; Activity (Cryptococcus neoformans [14]): 3.12 µg/mL; Activity (Aspergillus fumigatus): 1.56 µg/mL; Activity (Aspergillus niger [15]): 1.56 µg/mL; Activity (Aspergillus niger [16]): 1.56 µg/mL; Activity (Aspergillus flavus [17]): 1.56 µg/mL; Activity (Cicer arietinum [18]): Active; Activity (Solanum lycopersicum [27]): Active; Activity (Solanum lycopersicum [28]): Active; Activity (Cicer arietinum [19]): Active; Activity (Solanum lycopersicum [20]): Not Active; Activity (Solanum lycopersicum [21]): Not Active; Activity (Solanum lycopersicum [22]): Active; Activity (Penicillium verrucosum): inactive; Activity (Botrytis cinerea [29]): inactive
